This is an account of results in ChEMBL document CHEMBL1137680, “A class of potent tyrosinase inhibitors: alkylidenethiosemicarbazide compounds” (Eur J Med Chem, 2009).

In the experiment the target is T1, Tyrosinase (Agaricus bisporus, UniProt O42713).
T1 sequence (O42713 whole entry): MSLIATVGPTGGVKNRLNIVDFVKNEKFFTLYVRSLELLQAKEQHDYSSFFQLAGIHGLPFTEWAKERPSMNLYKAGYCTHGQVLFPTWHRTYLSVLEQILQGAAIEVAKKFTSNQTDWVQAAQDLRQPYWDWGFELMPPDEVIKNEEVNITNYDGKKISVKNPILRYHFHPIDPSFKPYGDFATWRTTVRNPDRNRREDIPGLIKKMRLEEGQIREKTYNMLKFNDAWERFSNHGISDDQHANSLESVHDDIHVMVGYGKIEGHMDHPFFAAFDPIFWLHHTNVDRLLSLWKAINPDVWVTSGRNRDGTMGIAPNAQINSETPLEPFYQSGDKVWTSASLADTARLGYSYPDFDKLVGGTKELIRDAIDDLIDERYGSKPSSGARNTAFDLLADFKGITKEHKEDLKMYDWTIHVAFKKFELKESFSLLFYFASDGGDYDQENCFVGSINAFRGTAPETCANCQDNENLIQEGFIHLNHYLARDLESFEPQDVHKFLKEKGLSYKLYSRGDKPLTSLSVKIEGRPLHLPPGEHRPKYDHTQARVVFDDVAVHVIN
Description: Inhibition of mushroom tyrosinase. The essentials:
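Mushroom tyrosinase diphenolase activity, 30 units (0.2 mg/mL), preincubated 10 min at 25 °C with compound in 50 mM phosphate buffer pH 6.8; compound diluted from DMSO stock. At least eight inhibitor concentrations; IC50 interpolated from dose-response curves.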
The IC50 is the midpoint of a concentration-inhibition curve. With `NC(=S)N/N=C\C=C\c1ccccc1`, the IC50 is 2700 nM.

Regarding `CC(C)=C/C(C)=N\NC(N)=S`, it took 11500 nM to reach half-maximal inhibition (IC50).

`C/C=N\NC(N)=S` registered a 50% inhibitory concentration (IC50) of 230 nM.

In turn, `NC(=S)N/N=C1\CCCC(=O)C1` returned an IC50 of 15100 nM.

`CC/C=N\NC(N)=S` registered an IC50 of 200 nM.

For the compound `CC/C(C)=N\NC(N)=S`, the IC50 stood at 280 nM.

As for `Cc1ccc(C)n1NC(N)=S`, the concentration for half-maximal inhibition (IC50) was found to be 850 nM.

With `CC(C)/C=N\NC(N)=S`, half-maximal inhibition (IC50) was put at 620 nM.

In turn, `NC(=S)NN=C1CCCC1` came in with an IC50 of 170 nM.

`CC(C)=NNC(N)=S` gave an IC50 of 86 nM.

In turn, `C/C=C/C=N\NC(N)=S` returned an IC50 of 1000 nM.

The compound `NC(=S)NN=C1CCCCC1` had a 50% inhibitory concentration (IC50) of 950 nM.
